Assays:
[1] = biological target: Tyrosine-protein kinase ABL2 (Homo sapiens, UniProt P42684); assay: Inhibition of ARG Lys1 labeling site in human Huh-7 cell lysate at 1 uM by KiNativ Profiling analysis relative to control; format: subcellular
[2] = biological target: T1, Mitogen-activated protein kinase kinase kinase kinase 2 (Homo sapiens) (UniProt Q12851); assay: Inhibition of MAP4K2 Lys1 labeling site in human Huh-7 cell lysate at 1 uM by KiNativ Profiling analysis relative to control; format: subcellular
T1 sequence (whole entry): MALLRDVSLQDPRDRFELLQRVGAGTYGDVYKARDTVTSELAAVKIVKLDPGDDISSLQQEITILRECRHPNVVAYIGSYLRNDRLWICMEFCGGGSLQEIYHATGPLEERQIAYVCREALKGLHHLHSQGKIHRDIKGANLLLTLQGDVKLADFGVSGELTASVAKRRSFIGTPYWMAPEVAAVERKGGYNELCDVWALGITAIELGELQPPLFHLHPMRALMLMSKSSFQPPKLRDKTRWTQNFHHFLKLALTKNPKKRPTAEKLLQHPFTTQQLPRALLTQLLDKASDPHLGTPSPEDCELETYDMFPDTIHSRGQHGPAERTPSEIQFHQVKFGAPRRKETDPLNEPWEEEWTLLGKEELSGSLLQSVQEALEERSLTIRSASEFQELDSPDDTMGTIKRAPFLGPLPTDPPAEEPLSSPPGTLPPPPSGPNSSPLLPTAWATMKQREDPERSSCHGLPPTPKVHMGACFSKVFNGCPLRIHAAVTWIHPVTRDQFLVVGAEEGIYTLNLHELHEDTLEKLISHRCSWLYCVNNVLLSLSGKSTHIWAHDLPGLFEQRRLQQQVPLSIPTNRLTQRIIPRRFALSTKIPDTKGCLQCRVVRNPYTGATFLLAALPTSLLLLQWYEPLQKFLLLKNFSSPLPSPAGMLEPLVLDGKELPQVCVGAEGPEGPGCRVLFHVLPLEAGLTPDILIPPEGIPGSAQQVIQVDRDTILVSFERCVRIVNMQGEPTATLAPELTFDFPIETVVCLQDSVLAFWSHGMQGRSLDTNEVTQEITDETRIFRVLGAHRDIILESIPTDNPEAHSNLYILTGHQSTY

[3] = biological target: Aurora kinase B (Homo sapiens) (UniProt Q96GD4); assay: Inhibition of AurB ATP Loop labeling site in human A-375 cells at 5 uM by KiNativ Profiling analysis relative to control; format: cell-based
Procedure, shortened: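 Live A375 melanoma cells were treated with compound at 5 or 0.5 μM, then lysed. The lysates were labeled with a lysine-reactive ATP or ADP-biotin probe. Kinase protection from probe labeling was measured by KiNativ.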

[4] = biological target: Serine/threonine-protein kinase 26 (Homo sapiens) (UniProt Q9P289); assay: Inhibition of MST4 Lys1 labeling site in human A-375 cells at 0.5 uM by KiNativ Profiling analysis relative to control; format: cell-based
[5] = biological target: T2, Tyrosine-protein kinase Fer (Homo sapiens, UniProt P16591); assay: Inhibition of FER ACT labeling site in human A-375 cells at 0.5 uM by KiNativ Profiling analysis relative to control; format: cell-based
[6] = biological target: Proto-oncogene tyrosine-protein kinase Src (Homo sapiens, UniProt P12931); assay: Inhibition of SRC ACT labeling site in human A-375 cells at 5 uM by KiNativ Profiling analysis relative to control; format: cell-based
[7] = biological target: T2, Tyrosine-protein kinase Fer; assay: Inhibition of FER Lys1 labeling site harbouring DKTSVAVKTCKEDLPQELK in human A-375 cells at 5 uM by KiNativ Profiling analysis relative to control; format: cell-based
[8] = biological target: T3, Ephrin type-B receptor 4 (Homo sapiens) (UniProt P54760); assay: Inhibition of EphB4 ACT labeling site in human A-375 cells at 0.5 uM by KiNativ Profiling analysis relative to control; format: cell-based
T3 sequence (whole entry): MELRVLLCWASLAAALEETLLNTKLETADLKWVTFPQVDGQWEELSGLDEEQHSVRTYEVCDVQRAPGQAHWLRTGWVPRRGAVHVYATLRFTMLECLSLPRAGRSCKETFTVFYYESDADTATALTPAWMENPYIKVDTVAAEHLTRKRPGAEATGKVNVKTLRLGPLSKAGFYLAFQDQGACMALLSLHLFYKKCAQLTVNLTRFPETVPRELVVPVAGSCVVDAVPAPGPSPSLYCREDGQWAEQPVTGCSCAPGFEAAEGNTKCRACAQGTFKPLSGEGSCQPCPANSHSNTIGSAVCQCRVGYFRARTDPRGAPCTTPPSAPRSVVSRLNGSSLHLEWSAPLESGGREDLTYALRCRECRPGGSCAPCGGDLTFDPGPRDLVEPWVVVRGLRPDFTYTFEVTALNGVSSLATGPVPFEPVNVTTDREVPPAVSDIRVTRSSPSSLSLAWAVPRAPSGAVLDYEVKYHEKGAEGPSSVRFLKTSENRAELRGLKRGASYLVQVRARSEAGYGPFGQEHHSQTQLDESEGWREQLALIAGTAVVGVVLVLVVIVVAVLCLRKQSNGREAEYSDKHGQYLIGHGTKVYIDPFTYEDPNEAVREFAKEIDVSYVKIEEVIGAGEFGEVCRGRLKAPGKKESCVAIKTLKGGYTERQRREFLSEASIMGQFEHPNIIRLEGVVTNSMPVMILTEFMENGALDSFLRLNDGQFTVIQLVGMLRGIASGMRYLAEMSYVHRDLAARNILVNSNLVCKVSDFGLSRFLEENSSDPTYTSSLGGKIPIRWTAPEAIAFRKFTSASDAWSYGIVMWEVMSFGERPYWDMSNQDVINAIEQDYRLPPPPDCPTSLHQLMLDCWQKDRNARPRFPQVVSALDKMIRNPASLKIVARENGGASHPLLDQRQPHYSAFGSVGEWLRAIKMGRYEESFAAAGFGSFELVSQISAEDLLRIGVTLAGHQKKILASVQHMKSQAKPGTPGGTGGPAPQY
Procedure, shortened: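 Live A375 melanoma cells were treated with compound at 0.5 or 5 μM, then lysed. Lysates were labeled with a lysine-reactive ATP or ADP-biotin probe. The read-out was protection of each kinase probe-labeling site from labeling, relative to control.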

[9] = biological target: Cyclin-dependent kinase 8 (Homo sapiens) (UniProt P49336); assay: Inhibition of CDK8 Lys2 labeling site in human A-375 cells at 0.05 uM by KiNativ Profiling analysis relative to control; format: cell-based
[10] = biological target: Serine/threonine-protein kinase WNK1 (Homo sapiens) (UniProt Q9H4A3); assay: Inhibition of Wnk1 ATP Loop labeling site in human A-375 cells at 0.5 uM by KiNativ Profiling analysis relative to control; format: cell-based
[11] = biological target: 3-phosphoinositide-dependent protein kinase 1 (Homo sapiens) (UniProt O15530); assay: Inhibition of PDK1 Protein Kinase Domain in human A-375 cells at 0.5 uM by KiNativ Profiling analysis relative to control
[12] = biological target: Phosphatidylinositol 4,5-bisphosphate 3-kinase catalytic subunit beta isoform (Homo sapiens) (UniProt P42338); assay: Inhibition of PIK3CB ATP labeling site in human A-375 cells at 0.05 uM by KiNativ Profiling analysis relative to control; format: cell-based
Phosphatidylinositol 4,5-bisphosphate 3-kinase catalytic subunit beta isoform (Homo sapiens), sequence (P42338 whole entry, looked up, canonical isoform): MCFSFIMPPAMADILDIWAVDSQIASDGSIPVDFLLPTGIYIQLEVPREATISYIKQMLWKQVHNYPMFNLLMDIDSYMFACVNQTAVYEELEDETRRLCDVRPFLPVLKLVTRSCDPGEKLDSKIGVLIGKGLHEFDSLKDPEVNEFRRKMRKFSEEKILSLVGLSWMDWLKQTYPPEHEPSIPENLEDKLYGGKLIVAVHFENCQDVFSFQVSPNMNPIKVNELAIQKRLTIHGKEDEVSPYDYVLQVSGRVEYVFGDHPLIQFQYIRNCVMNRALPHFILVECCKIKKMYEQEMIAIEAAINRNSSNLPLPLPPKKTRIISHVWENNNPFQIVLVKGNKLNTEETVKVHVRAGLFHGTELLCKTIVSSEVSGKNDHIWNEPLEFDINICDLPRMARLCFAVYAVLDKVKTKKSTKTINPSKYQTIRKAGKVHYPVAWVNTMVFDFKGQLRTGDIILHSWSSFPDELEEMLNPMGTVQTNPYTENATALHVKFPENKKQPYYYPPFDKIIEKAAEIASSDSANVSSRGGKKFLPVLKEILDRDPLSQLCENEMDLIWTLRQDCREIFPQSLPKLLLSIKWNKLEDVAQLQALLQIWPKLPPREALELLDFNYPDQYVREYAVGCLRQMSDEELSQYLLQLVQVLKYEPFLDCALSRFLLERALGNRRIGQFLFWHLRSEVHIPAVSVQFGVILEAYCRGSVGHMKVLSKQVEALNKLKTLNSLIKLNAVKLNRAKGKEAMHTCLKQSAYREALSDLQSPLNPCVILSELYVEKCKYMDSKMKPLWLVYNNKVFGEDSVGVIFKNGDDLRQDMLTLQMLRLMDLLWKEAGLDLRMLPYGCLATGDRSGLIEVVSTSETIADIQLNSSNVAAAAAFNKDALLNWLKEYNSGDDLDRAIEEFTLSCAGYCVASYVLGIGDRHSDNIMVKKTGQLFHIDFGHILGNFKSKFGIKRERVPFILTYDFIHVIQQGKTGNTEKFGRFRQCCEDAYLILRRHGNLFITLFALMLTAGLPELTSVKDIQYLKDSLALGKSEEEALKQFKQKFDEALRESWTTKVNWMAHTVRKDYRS

T2 sequence (P16591 whole entry, looked up): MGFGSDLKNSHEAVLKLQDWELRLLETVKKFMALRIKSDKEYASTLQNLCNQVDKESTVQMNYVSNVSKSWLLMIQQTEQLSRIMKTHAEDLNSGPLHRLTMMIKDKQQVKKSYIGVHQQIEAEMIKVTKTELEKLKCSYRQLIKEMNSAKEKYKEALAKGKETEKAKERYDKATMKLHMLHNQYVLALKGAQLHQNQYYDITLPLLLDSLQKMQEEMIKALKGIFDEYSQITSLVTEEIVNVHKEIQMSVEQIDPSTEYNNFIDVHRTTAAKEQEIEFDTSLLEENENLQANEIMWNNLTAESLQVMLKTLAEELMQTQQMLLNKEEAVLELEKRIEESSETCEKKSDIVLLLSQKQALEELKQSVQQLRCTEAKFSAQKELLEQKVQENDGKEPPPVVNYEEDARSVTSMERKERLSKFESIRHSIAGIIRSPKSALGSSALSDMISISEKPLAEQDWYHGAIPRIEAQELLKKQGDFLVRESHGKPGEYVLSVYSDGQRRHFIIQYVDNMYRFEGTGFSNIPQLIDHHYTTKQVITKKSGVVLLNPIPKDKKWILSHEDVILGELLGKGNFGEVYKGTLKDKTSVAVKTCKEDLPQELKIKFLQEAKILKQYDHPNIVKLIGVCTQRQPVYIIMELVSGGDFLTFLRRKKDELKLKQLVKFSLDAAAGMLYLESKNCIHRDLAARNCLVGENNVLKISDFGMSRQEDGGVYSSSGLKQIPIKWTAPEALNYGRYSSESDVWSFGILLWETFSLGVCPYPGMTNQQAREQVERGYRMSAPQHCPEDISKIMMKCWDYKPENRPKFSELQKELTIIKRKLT
Serine/threonine-protein kinase WNK1 (Homo sapiens), sequence (Q9H4A3 whole entry, looked up, the tested form may be a part): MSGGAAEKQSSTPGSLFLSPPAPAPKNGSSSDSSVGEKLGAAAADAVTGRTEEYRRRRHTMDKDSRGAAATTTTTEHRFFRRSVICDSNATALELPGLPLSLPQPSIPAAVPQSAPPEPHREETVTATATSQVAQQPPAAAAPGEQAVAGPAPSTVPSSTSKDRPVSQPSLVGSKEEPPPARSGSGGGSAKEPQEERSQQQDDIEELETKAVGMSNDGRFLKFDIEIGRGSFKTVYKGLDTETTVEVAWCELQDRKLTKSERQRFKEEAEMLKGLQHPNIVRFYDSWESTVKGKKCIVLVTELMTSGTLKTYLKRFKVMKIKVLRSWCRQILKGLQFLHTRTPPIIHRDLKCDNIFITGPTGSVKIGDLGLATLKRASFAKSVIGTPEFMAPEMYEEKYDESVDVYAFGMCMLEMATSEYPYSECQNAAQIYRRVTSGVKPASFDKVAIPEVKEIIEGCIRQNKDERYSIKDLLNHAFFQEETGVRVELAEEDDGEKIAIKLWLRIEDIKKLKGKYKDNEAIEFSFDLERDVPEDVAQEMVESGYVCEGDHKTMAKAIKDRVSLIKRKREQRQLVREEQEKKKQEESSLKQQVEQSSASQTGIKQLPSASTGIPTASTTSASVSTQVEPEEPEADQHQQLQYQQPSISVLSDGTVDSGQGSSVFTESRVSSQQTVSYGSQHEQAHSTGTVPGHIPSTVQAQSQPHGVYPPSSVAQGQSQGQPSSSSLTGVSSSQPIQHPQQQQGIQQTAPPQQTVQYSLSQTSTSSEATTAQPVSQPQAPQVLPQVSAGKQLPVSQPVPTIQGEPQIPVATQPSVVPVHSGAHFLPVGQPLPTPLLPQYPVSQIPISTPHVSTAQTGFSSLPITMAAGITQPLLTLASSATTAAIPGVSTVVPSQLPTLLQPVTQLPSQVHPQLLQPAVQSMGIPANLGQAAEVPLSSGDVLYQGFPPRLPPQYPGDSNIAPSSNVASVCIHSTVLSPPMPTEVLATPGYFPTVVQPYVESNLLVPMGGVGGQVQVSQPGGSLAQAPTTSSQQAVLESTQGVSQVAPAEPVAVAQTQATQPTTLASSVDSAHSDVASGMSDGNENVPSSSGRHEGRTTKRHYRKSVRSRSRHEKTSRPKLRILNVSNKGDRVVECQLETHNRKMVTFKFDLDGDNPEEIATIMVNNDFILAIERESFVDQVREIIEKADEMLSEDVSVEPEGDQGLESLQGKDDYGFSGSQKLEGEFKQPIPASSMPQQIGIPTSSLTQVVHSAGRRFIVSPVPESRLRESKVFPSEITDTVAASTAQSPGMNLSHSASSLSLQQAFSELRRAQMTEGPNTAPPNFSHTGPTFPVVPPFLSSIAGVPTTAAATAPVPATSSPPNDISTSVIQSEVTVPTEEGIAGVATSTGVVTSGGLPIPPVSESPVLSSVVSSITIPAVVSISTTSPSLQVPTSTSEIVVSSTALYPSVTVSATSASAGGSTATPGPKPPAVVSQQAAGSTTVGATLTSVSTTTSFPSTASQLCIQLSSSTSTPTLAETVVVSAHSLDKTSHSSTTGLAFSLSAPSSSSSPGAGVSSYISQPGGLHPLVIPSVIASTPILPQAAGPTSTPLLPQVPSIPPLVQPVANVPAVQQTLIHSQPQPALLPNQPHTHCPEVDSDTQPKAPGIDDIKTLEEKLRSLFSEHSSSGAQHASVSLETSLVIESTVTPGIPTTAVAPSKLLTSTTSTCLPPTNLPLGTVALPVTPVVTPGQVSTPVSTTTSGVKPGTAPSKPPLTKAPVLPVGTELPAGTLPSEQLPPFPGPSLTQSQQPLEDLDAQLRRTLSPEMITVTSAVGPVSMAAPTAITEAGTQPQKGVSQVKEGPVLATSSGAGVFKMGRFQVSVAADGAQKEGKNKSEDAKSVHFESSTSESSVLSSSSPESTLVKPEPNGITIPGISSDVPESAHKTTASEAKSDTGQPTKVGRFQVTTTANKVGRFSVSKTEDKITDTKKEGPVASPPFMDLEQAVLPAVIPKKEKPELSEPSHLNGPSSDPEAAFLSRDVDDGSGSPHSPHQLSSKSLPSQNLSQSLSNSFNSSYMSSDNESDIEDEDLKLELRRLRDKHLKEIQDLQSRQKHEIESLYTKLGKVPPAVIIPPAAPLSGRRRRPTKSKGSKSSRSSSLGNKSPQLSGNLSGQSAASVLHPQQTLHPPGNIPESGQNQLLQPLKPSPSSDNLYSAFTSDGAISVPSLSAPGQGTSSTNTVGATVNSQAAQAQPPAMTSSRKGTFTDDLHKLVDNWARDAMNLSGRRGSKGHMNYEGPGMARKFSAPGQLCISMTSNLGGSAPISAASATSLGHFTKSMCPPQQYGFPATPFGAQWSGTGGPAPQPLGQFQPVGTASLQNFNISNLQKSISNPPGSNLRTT
Cyclin-dependent kinase 8 (Homo sapiens), sequence (P49336 whole entry): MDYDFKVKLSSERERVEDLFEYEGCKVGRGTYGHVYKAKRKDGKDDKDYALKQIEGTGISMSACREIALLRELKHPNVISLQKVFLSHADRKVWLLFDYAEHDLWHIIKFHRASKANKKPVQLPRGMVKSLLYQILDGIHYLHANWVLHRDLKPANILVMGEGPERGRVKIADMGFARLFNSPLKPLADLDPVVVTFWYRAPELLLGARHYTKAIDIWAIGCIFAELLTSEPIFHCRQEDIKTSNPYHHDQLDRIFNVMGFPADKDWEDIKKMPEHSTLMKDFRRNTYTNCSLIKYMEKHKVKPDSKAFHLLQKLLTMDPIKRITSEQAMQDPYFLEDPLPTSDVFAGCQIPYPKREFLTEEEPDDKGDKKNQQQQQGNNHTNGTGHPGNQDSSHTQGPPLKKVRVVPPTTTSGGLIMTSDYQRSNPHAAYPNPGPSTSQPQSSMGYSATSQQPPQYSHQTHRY
Aurora kinase B (Homo sapiens), sequence (Q96GD4 whole entry): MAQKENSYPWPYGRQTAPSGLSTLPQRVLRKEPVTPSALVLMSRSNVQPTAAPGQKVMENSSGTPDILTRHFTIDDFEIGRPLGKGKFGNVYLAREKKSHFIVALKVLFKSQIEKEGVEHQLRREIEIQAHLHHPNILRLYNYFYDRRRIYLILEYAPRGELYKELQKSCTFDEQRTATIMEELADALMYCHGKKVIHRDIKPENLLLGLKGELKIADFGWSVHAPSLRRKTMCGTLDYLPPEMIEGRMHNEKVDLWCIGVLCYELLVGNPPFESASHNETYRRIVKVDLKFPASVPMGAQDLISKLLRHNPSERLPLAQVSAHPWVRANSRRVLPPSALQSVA

SMILES	inhibition [1]	inhibition [2]	inhibition [3]	inhibition [4]	inhibition [5]	inhibition [6]	inhibition [7]	inhibition [8]	inhibition [9]	inhibition [10]	inhibition [11]	inhibition [12]
CNc1cc(Oc2cc(C(=O)Nc3cc(N4CCN(C)CC4)cc(C(F)(F)F)c3)ccc2C)ncn1	48.4%	85.3%	–	–	–	–	–	–	–	–	–	–
CCN1CCN(Cc2ccc(NC(=O)c3ccc(C)c(/C=C/c4cnc5[nH]ccc5c4OC)c3)cc2C(F)(F)F)CC1	–	–	48.5%	2.8%	-10%	> 99%	80.3%	78.1%	-9.4%	15.3%	4.4%	38.5%
CNc1cc(Oc2cc(C(=O)Nc3cc(-n4cnc(C)c4)cc(C(F)(F)F)c3)ccc2C)ncn1	51.8%	79.7%	–	–	–	–	–	–	–	–	–	–
CCN1CCN(Cc2ccc(NC(=O)c3ccc(C)c(Oc4ccnc5[nH]ccc45)c3)cc2C(F)(F)F)CC1	–	–	31.4%	-0.4%	88%	89.6%	98.1%	39.2%	32.1%	11.4%	15.4%	3.1%
